pIC50: −log10 of the molar value.
Key:
Assay type in all cases: functional, cell-based
[1] = Cytotoxicity against human BEAS2B cells after 48 hrs by MTS assay; details: BEAS-2B
[2] = Cytotoxicity against human HL60 cells after 48 hrs by MTS assay; details: HL-60, 48 h
In short: (§1)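 Cells grown in RPMI 1640 with 10% FBS and penicillin/streptomycin at 37 °C under 5% CO2. Adherent lines were seeded at 1 × 10^4 cells/well and left to attach for 12 h. Compounds in DMSO were tested at 0.064, 0.32, 1.6, 8 and 40 μM, in triplicate, for 48 h, with cisplatin as positive control. MTS was then added and formazan dissolved in 20% SDS (12 h, room temperature). OD read at 490 nm; IC50 by Reed and Muench method.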

A549 = assay: Cytotoxicity against human A549 cells after 48 hrs by MTS assay; details: A549, 48 h; in short: as §1
MCF7 = assay: Cytotoxicity against human MCF7 cells after 48 hrs by MTS assay; details: MCF7, 48 h; in short: as §1
SW480 = assay: Cytotoxicity against human SW480 cells after 48 hrs by MTS assay; details: SW480, 48 h; in short: as §1
SMMC-7721 = assay: Cytotoxicity against human SMMC7721 cells after 48 hrs by MTS assay; details: SMMC-7721, 48 h; in short: as §1

Row | Compound | pIC50 [1] | pIC50 [2] | pIC50 (A549) | pIC50 (MCF7) | pIC50 (SW480) | pIC50 (SMMC-7721)
1 | CC1(C)C(=O)C=C[C@@]2(C)C1=C(O)C(=O)[C@]1(C)[C@@H]2[C@@H](O)C[C@@]2(C)[C@H](C3=CC(=O)O[C@@H]3O)C[C@H]3O[C@]321 | 5.03 | 5.51 | 5.59 | 5.41 | 5.62 | 5.66
2 | CO[C@@H]1C=C([C@@H]2C[C@H]3O[C@@]34[C@@]2(C)C[C@H](O)[C@@H]2[C@@]3(C)C=CC(=O)C(C)(C)C3=C(O)C(=O)[C@]24C)[C@@H](OC)O1 | 5.30 | 5.44 | 5.43 | 5.38 | 5.46 | 5.62

Source: ChEMBL document CHEMBL3351792, “Limonoids from the Leaves and Twigs of Walsura yunnanensis” (J Nat Prod, 2014)
